The results in this text go back to ChEMBL document CHEMBL1126131, “6-Alkyl-12-formylindolo[2,1-a]isoquinolines. Syntheses, estrogen receptor binding affinities, and stereospecific cytostatic activity” (1992).

SMILES strings stand for the structures. “And” between values parts separate entries of the source, which are not always exact repeats. Equal values may be shown once.

Assay [1] addresses Estrogen receptor (Bos taurus) (UniProt Q9XSB5+P49884). Description: Relative binding affinity for calf uterine estrogen receptor compared to 17-beta-estradiol (E2). Type of assay: protein assay. An outline of the steps: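 Competitive binding in calf uterine cytosol (final protein 3 mg/mL) in Tris-EDTA-NaN3 buffer, pH 7.5. 5 nM [3H]17β-estradiol plus competitor at 10^-9 to 10^-5 M, 18 h at 4 °C. Free ligand removed with dextran-coated charcoal (90 min, 4 °C). Nonspecific binding from 4 μM estradiol. RBA = ratio of estradiol to test molar concentrations giving 50% displacement × 100.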

The test system of assay [2] is MDA-MB-231. Description: Inhibition of hormone-independent MDA-MB 231 mammary tumor cell proliferation at 1*10e-5 M. Type of assay: functional, Homo sapiens. An outline of the steps: (§1)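 MDA-MB 231 cells were grown in McCoy 5a medium with 10% NCS and were pre-grown 3 d in microplates before drug medium was added (controls 0.1% DMF). After 2 days of incubation, wells were fixed with 1% glutaraldehyde, stained with 0.02% crystal violet, and read by optical density. T/C (%) was corrected for initial density (vinblastine 10^-7 M). 16 replicates ± SD.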

The subject of assay [3] is MDA-MB-231. Description: Inhibition of hormone-independent MDA-MB 231 mammary tumor cell proliferation at 1*10e-6 M. Type of assay: functional, Homo sapiens. An outline of the steps: as §1
Assay [4] has as its system MDA-MB-231. Description: Inhibition of hormone-independent MDA-MB 231 mammary tumor cell proliferation at 1*10e-7 M. Type of assay: functional, Homo sapiens. The procedure, abridged: as §1
The subject of assay [5] is MDA-MB-231. Put plainly: Inhibition of hormone-independent MDA-MB 231 mammary tumor cell proliferation at 5*10e-6 M. Type of assay: functional, Homo sapiens. An outline of the steps:
as §1

The subject of assay [6] is MCF7. Description: Inhibition of hormone-sensitive MCF-7 mammary tumor cell proliferation at 1*10e-5 M. Type of assay: functional, Homo sapiens. An outline of the steps: (§2)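 MCF-7 cells were grown in modified improved MEM with 10% newborn calf serum at 37 °C and 5% CO2, plated in 96-well plates for 3 d, then given drug medium (controls 0.1% DMF). After 3 days, cells were glutaraldehyde-fixed and crystal violet-stained; T/C = test/control optical density, corrected for initial density (vinblastine 10^-7 M). 16 replicates ± SD.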

Assay [7] relates to MCF7. Description: Inhibition of hormone-sensitive MCF-7 mammary tumor cell proliferation at 1*10e-6 M. Type of assay: functional, Homo sapiens. An outline of the steps: as §2
The subject of assay [8] is MCF7. Put plainly: Inhibition of hormone-sensitive MCF-7 mammary tumor cell proliferation at 1*10e-7 M. Type of assay: functional, Homo sapiens. An outline of the steps: as §2
Assay [9] concerns MCF7. Description: Inhibition of hormone-sensitive MCF-7 mammary tumor cell proliferation at 5*10e-6 M. Type of assay: functional, Homo sapiens. An outline of the steps: as §2
Assay [10] concerns the target T1, Estrogen receptor (Mus musculus) (UniProt O08537+P19785). Put plainly: Percent inhibition of estrone-stimulated uterotrophic effect in mice at 250 ug dose. Type of assay: functional. The procedure, abridged:
(§3)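 Antiuterotrophic test in immature female NMRI mice (20 days old). Estrone 0.4 μg was co-injected with the compound in olive oil, sc daily for three days. Uterine dry weight per body weight was read 24 h after the last dose. Inhibition (%) = 100 − [(W_S,T − W_V)/(W_S − W_V) × 100], where W_V is the vehicle control.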

Assay [11] deals with T1, Estrogen receptor (Mus musculus). Description: Percent inhibition of estrone-stimulated uterotrophic effect in mice at 50 ug dose. Type of assay: functional. The procedure, abridged:
as §3

Assay [12] shares this target. Description: Percent inhibition of estrone-stimulated uterotrophic effect in mice at 10 ug dose. Type of assay: functional. An outline of the steps: as §3
For assay [13] the target is unchanged. Description: Percent inhibition of estrone-stimulated uterotrophic effect in mice at 2 ug dose. Type of assay: functional. An outline of the steps: as §3
The target is the same in assay [14]. Put plainly: Anti-uterotrophic effect in mice as uterine weight(mg) relative to body weight(g) at 10 ug dose. Type of assay: functional. An outline of the steps: (§4)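 Immature female NMRI mice, 20 days old, groups of six to ten; compound plus standard estrone 0.4 μg in olive oil (100 μL/animal) given sc on three consecutive days. Killed 24 h after last injection; uteri fixed in Bouin solution 2 h, dried at 100 °C for 18 h, weighed. Relative weight = uterine dry weight (mg)/body weight (g) × 100; mean of 6 animals ± SD.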

The target is the same in assay [15]. Put plainly: Anti-uterotrophic effect in mice as uterine weight(mg) relative to body weight(g) at 2 ug dose. Type of assay: functional. An outline of the steps:
as §4

For assay [16] the target is unchanged. Description: Anti-uterotrophic effect in mice as uterine weight(mg) relative to body weight(g) at 250 ug dose. Type of assay: functional. The procedure, abridged:
as §4

Assay [17] shares this target. Description: Uterotrophic effect in mice as uterine weight(mg) relative to body weight(g) at 10 ug dose. Type of assay: functional, tissue-based. The procedure, abridged:
(§5)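 Uterotrophic test: 20-day-old immature female NMRI mice, six to ten per group, received compound alone in olive oil (100 μL/animal) sc on three consecutive days; controls received vehicle. After 24 h, uteri were Bouin-fixed 2 h and dried 18 h at 100 °C. Uterine dry weight (mg)/body weight (g) × 100; mean of 6 ± SD.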

Assay [18] shares this target. Put plainly: Uterotrophic effect in mice as uterine weight(mg) relative to body weight(g) at 2 ug dose. Type of assay: functional, tissue-based. The procedure, abridged:
as §5

The target is the same in assay [19]. Description: Uterotrophic effect in mice as uterine weight(mg) relative to body weight(g) at 250 ug dose. Type of assay: functional, tissue-based. The procedure, abridged: as §5
The target is the same in assay [20]. Put plainly: Uterotrophic effect in mice as uterine weight(mg) relative to body weight(g) at 50 ug dose. Type of assay: functional, tissue-based. The procedure, abridged:
as §5

Assay [21] shares this target. Put plainly: Anti-uterotrophic effect in mice as uterine weight(mg) relative to body weight(g) at 50 ug dose. Type of assay: functional. The procedure, abridged:
as §4

The T/C is the result in the treated group divided by that in the control group, in per cent. The term inhibition denotes the percentage by which the read-out fell short of the control. Low readings indicate a weak effect, high ones a strong effect.

T1 sequence (O08537 whole entry, looked up): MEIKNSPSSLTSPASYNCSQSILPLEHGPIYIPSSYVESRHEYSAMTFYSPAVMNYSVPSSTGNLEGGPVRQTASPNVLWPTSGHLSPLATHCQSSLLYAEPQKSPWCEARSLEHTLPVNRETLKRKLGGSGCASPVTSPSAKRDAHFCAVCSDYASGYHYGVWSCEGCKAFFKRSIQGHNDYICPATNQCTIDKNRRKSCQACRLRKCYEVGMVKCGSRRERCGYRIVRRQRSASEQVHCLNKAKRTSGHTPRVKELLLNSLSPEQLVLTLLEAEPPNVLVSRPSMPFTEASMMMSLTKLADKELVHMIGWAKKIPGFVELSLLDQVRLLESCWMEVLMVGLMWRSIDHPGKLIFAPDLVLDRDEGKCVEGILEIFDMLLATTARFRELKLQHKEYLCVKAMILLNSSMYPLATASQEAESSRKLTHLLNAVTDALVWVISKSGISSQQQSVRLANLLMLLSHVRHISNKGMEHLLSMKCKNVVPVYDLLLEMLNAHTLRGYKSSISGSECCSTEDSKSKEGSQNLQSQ
T1 sequence (P19785 whole entry, looked up): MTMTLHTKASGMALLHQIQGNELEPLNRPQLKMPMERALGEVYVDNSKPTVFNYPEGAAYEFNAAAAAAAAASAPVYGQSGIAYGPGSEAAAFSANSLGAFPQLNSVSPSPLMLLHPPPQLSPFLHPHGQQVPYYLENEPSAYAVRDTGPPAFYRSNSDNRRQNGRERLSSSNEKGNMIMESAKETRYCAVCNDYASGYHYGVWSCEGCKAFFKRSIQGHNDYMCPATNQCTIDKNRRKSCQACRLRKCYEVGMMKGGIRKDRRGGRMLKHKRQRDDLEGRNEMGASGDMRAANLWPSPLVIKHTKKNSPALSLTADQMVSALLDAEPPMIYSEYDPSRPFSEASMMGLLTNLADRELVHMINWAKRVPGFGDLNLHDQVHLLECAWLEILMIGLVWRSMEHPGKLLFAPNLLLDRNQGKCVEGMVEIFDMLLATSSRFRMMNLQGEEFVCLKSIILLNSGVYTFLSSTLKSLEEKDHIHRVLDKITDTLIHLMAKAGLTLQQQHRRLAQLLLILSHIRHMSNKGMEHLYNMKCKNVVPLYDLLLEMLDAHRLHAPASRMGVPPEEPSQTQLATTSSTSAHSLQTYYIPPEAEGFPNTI

The molecule `CCCCCC1Cc2cc(OC(C)=O)ccc2-c2c(C=O)c3cc(OC(C)=O)ccc3n21` (stereo not given) gave a relative binding affinity (RBA) in [1] of 1.9. Moreover, the T/C came out at 47% in [2]; 100% in assay [3]; 105% in [4]; 80% in assay [5]; 37% in [6]; 94% in assay [7]. Moreover, the results for the T/C in [8] and in assay [9] were 102% and 77%, respectively. In addition, the inhibition came to 8% in [10], 24% in assay [11], 14% in assay [12] and 0% in assay [13]. In addition, the Relative uterus weight in [14] amounted to 51; in [15], 57.3; in assay [16], 53.8; in [17], 16; in assay [18], 17.9; in assay [19] it was 22.5. In addition, the Relative uterus weight in assay [20] worked out at 20.2; in [21], 47.1.
In turn, `CCCC1Cc2cc(OC(C)=O)ccc2-c2c(C=O)c3cc(OC(C)=O)ccc3n21` (stereo not given) came in with a relative binding affinity (RBA) in assay [1] of 2.6. The T/C is 9% in assay [2]; 106% in assay [3]; 109% in assay [4]; 43% in [5]; 0% in [6]; 86% in [7]. The T/C in [8] amounted to 99%; in [9] it was 9%. The inhibition in assay [10] came out at 28%; in assay [11], 26%; in assay [12], 20%; in assay [13], 27%. Moreover, the Relative uterus weight in assay [14] came to 41.1; in assay [15], 38.8; in [16], 38.5; in assay [17] it was 21.1; in assay [18], 16.9; in assay [19] it was 32.9. For the same molecule, the Relative uterus weight in assay [20] was 24.9; in assay [21], 39.2.
Take `CC/C(=C(\c1ccccc1)c1ccc(OCCN(C)C)cc1)c1ccccc1` [TAMOXIFEN]: the T/C in [6] came to 18%; in assay [7] it was 57%; in [8] it was 85%; in assay [9], 43%.
As to `CCCCC1Cc2cc(OC(C)=O)ccc2-c2c(C=O)c3cc(OC(C)=O)ccc3n21` (stereo not given), in assay [1], the relative binding affinity (RBA) was found to be 2.1. Further, the T/C in [2] came to 12%; in [3] it was 73%; in assay [4] it was 116%; in assay [5] it was 12%; in [6] it was 0%; in assay [7], 12%. The T/C in assay [8] came out at 81%; in [9], 0%. In addition, the inhibition was 50% in [10], 18% in assay [11], 17% in assay [12] and 20% in [13]. The Relative uterus weight in assay [14] was found to be 48.2; in assay [15], 46.7; in [16], 34.3; in assay [17], 18.6; in assay [18], 20.2; in assay [19], 25.5. The Relative uterus weight in [20] stood at 9.1; in assay [21], 47.8.
On to `CCCCCC1Cc2cc(OC(C)=O)ccc2-c2c(C=O)c3ccc(OC(C)=O)cc3n21` (stereo not given), for which, in assay [1], the relative binding affinity (RBA) was 0.6. The T/C in assay [2] is given as 27%; in assay [3], 105%; in assay [4], 118%; in assay [5], 70%; in assay [6], 0%; in [7] it was 90%. The T/C in assay [8] was found to be 101%; in assay [9], 0%. Moreover, the inhibition in assay [10] worked out at 38%; in assay [11], 52%; in assay [12], 25%; in assay [13] it was 19%. Besides, the Relative uterus weight was determined as 46.4 in assay [14]; 49 in [15]; 41.2 in assay [16]; 16.6 in assay [17]; 16.4 in assay [18]; 19.5 in [19]. The Relative uterus weight amounted to 15.8 in assay [20] and 35.6 in assay [21].
Consider `CCCCC1Cc2cc(OC(C)=O)ccc2-c2c(C=O)c3ccc(OC(C)=O)cc3n21` (stereo not given), for which the relative binding affinity (RBA) in assay [1] is 0.7. Also, the T/C in [2] is listed as 16%; in assay [3] it was 30%; in [4] it was 104%; in [5], 24%; in assay [6], 0%; in [7], 0%. The results for the T/C in [8] and in assay [9] were 66% and 0%, respectively. Further, the inhibition came to 19% in assay [10], 8% in assay [11], 20% in assay [12] and 6% in assay [13]. Also, the Relative uterus weight was 46.7 in [14]; 52.8 in assay [15]; 47.5 in assay [16]; 13.7 in assay [17]; 16.7 in [18]; 10.6 in [19]. Also, the Relative uterus weight in assay [20] amounted to 12.3; in assay [21], 51.8.
The molecule `CC(=O)Oc1ccc2c(c1)CC(C)n1c-2c(C=O)c2cc(OC(C)=O)ccc21` (stereo not given) gave a relative binding affinity (RBA) in assay [1] of 3.9. Also, the T/C in [2] is listed as 61%; in assay [3], 104%; in assay [4], 109%; in assay [5], 94%; in [6] it was 23%; in assay [7], 94%. The T/C was determined as 93% in [8] and 54% in assay [9]. Moreover, the inhibition came out at 32% in assay [10], 49% in assay [11], 36% in assay [12] and 0% in assay [13]. Further, the Relative uterus weight in [14] turned out to be 42.8; in assay [15] it was 60.5; in [16], 44.4; in assay [17], 18.2; in assay [18], 14.8; in assay [19], 43.2. Further, the Relative uterus weight came to 24.6 in assay [20] and 36.5 in assay [21].
In [1], `CCCC1Cc2cc(OC(C)=O)ccc2-c2c(C=O)c3ccc(OC(C)=O)cc3n21` (stereo not given) registered a relative binding affinity (RBA) of 0.5. The T/C in [2] is given as 14%; in assay [3], 31%; in assay [4] it was 100%; in assay [5], 15%; in assay [6] it was 0%; in assay [7], 1%. In addition, the values for the T/C in assay [8] and in assay [9] were 71% and 0%, respectively. For the same molecule, the inhibition amounted to 65% in [10], 35% in assay [11], 41% in assay [12] and 39% in assay [13]. Besides, the Relative uterus weight in assay [14] was 38.4 and 16.9; in assay [15] it was 39.4; in [16] it was 29.5; in assay [17] it was 17.1; in [18], 20.4; in assay [19] it was 17.4. The Relative uterus weight in assay [21] came out at 40.7.
